# Published values pooled from the literature.
# Lines come from different studies, so protocols differ.
# Cell line: HL-60
# Read-out: cell growth or viability
Structure (SMILES),method,time,notes,IC50
COc1cc(-c2nc(C(=O)Nc3nnc(-c4cc5ccccc5n4C)s3)cc3c2[nH]c2ccccc23)cc(OC)c1OC,MTT,72 h,,10000 nM
COc1ccc(C(=O)c2ccccc2)c(O)c1,resazurin,72 h,dark,~120000 nM
CCCCN(Cc1ccc(C(=O)NO)cc1)C(=O)Nc1ccccc1,ATP luminescence,72 h,,894 nM
CC[C@@H](C)[C@H](N)C(=O)N1Cc2ccccc2C1,ATP luminescence,48 h,,2140 nM
Cn1c(-c2nnc(NC(=O)c3cc4c([nH]c5ccccc54)c(-c4ccc(F)cc4)n3)s2)cc2ccccc21,MTT,72 h,,37200 nM
COc1cc([C@@H]2c3cc4c(cc3[C@@H](O[C@@H]3O[C@@H]5CO[C@@H](C)O[C@H]5[C@H](O)[C@H]3O)[C@H]3COC(=O)[C@H]23)OCO4)cc(OC)c1O,MTT,48 h,,310 nM
CN1c2ccccc2C(=O)N2[C@H](C(=O)Nc3ccc(/C=C/C(=O)NO)cc3)Cc3c([nH]c4ccccc34)[C@@H]12,,,,630 nM
O=C(Nc1nnc(-c2cc3ccccc3[nH]2)s1)c1cc2c([nH]c3ccccc32)c(-c2ccccc2)n1,MTT,72 h,,8250 nM
CC(C)[C@H](N)C(=O)N1CCC[C@H]1B(O)O,ATP luminescence,48 h,,115 nM
CCCON(Cc1ccc(C(=O)NO)cc1)C(=O)Nc1ccc(N(C)C)cc1,ATP luminescence,72 h,,12900 nM
COc1cc(Nc2nccc(-c3cnn4nc(OC)ccc34)n2)cc(C(F)(F)F)c1,ATP luminescence,,,210 nM
COc1cccc2c1C(=O)c1c(O)c3c(c(O)c1C2=O)C[C@@](O)(C(=O)CO)C[C@@H]3O[C@H]1C[C@H](N)[C@H](O)[C@H](C)O1,MTT,72 h,,1080 nM
